According to article PMC8237303 (Heliyon, 2021):

What was measured:
[1] = target: α1B-Adrenergic receptor (Rattus norvegicus, UniProt P15823); test: [3H]-Prazosin binding assay; details: 0.1 mM l-menthol; Rat liver
[2] = target: Endothelin ETB receptor (Human) (Homo sapiens, UniProt P24530); test: [125I]-Endothelin-1; assay type: binding; details: 0.1 mM l-menthol; Human recombinant
[3] = target: Adenosine transporter (Human) (Homo sapiens, UniProt Q99808); test: [3H]-S-; assay type: binding; details: 0.1 mM l-menthol; Human receptor
[4] = target: Muscarinic M4 receptor (Human) (Homo sapiens, UniProt P08173); test: [3H]-Scopolamine Methyl Chloride binding assay; details: 0.1 mM l-menthol; Human recombinant
[5] = target: Serotonin 5HT1A receptor (Human) (Homo sapiens, UniProt P08908); test: [3H]-8-Hydreoxy-DPAT binding assay; details: 0.1 mM l-menthol; Human recombinant
[6] = test system: K Channel SkCa; test: [125I]-Apamin binding assay; details: 0.1 mM l-menthol; Rat whole brain
[7] = target: Muscarinic M1 receptor (Human) (Homo sapiens, UniProt P11229); test: [3H]-Scopolamine Methyl Chloride binding assay; details: 0.1 mM l-menthol; Human recombinant
[8] = test system: GABA A receptor (Benzodiazepine site); test: [3H]-Flunitrazepam binding assay; details: 0.1 mM l-menthol; Rat whole brain
[9] = target: Dopamine D5 receptor (Human) (Homo sapiens, UniProt P21918); test: [3H]SCH 23390 binding assay; details: 0.1 mM l-menthol; Human recombinant
[10] = target: Cannabinoid CB1 receptor (Human) (Homo sapiens, UniProt P21554); test: [3H]-CP-55,940 binding assay; details: 0.1 mM l-menthol; Human recombinant
[11] = target: Leukotriene D4 receptor (Cavia porcellus, UniProt Q2NNR5); test: [3H]-Leukotriene D4 binding assay; details: 0.1 mM l-menthol; Guinea pig lung
[12] = target: Vasopressin V1B receptor (Human) (Homo sapiens, UniProt P47901); test: [3H]-Vasopressin, 8-L-Arginine binding assay; details: 0.1 mM l-menthol; Human recombinant
[13] = test system: Ca Channel (Type L, Dihydropyridine); test: [3H]-PN200-110 binding assay; details: 0.1 mM l-menthol; Rat cerebral cortex
[14] = target: CCK B receptor (Human) (Homo sapiens, UniProt P32239); test: [125I]-Cholecystokinin Octapeptide binding assay; details: 0.1 mM l-menthol; Human recombinant
[15] = target: Histamine H2 receptor (Human) (Homo sapiens, UniProt P25021); test: [3H]-Tiotidine binding assay; details: 0.1 mM l-menthol; Human recombinant
[16] = test system: Glutamate (NMDA polyamine site); test: [3H]-Ifenprodil binding assay; details: 0.1 mM l-menthol; Rat cerebral cortex
[17] = target: Vasopressin V1 receptor (Rattus norvegicus, UniProt P30560); test: [3H]-Vasopressin, 8-L-Arginine binding assay; details: 0.1 mM l-menthol; Rat liver
[18] = target: β2-Adrenergic receptor (Human) (Homo sapiens, UniProt P07550); test: [3H]-; assay type: binding; details: 0.1 mM l-menthol; Human recombinant
[19] = target: T1, CRF1 receptor (Human) (Homo sapiens, UniProt P34998); test: [125I]-Corticotropin Releasing Factor; assay type: binding; details: 0.1 mM l-menthol; Human recombinant
T1 sequence (P34998 24-415): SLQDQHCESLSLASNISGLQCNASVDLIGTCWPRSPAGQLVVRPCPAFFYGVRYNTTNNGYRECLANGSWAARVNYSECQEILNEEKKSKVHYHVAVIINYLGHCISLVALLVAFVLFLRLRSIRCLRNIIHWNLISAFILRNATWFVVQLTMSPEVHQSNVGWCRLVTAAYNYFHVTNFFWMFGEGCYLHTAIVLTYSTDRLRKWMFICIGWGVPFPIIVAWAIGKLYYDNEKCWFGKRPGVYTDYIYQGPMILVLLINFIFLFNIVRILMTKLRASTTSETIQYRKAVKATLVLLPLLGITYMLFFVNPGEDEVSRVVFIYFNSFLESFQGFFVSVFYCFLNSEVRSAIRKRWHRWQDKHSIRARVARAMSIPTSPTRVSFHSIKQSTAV

[20] = target: Cannabinoid CB2 receptor (Human) (Homo sapiens, UniProt P34972); test: [3H]-CP-55,940 binding assay; details: 0.1 mM l-menthol; Human recombinant
[21] = test system: Imidazoline receptor (Central); test: [3H]RX 781094; assay type: binding; details: 0.1 mM l-menthol; Rat cerebral cortex
[22] = test system: Na Channel; assay type: binding; details: 0.1 mM l-menthol; Rat whole brain
[23] = target: CCK A receptor (Human) (Homo sapiens, UniProt P32238); test: [125I]-Cholecystokinin Octapeptide binding assay; details: 0.1 mM l-menthol; Human recombinant
[24] = target: Adenosine A1 receptor (Human) (Homo sapiens, UniProt P30542); test: [3H]8-Cyclopentyl-1,3-dipropylxanthine; assay type: binding; details: 0.1 mM l-menthol; Human recombinant
[25] = test system: mouse ambulation; test: Measurement of mouse ambulatory activity; assay type: in vivo; details: mice
Procedure, shortened: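 Ambulometer (SAM-10) recording; 30-min adaptation, then s.c. saline or 100, 200, 400 or 800 mg/kg test compound; n = 19–20 mice per group. Each mouse's activity normalized to its total adaptation-period activity, binned per 10 min (median, quartiles); total normalized activity over 60 min post-dose compared by Kruskal-Wallis then Wilcoxon versus vehicle, P < 0.05.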

[26] = target: Dopamine D4.2 receptor (Human) (Homo sapiens, UniProt P21917, DEL265-296); test: [3H]-Spiperone binding assay; details: 0.1 mM l-menthol; Human recombinant
[27] = test system: Ca channel (Type L, Phenylalkylamine); test: [3H]-; assay type: binding; details: 0.1 mM l-menthol; Rat cerebral cortex
[28] = test system: Glutamate receptor (NMDA agonist site); test: [3H]-CGP-39653 binding assay; details: 0.1 mM l-menthol; Rat cerebral cortex
[29] = test system: Glutamate receptor (AMPA); test: D,L-alpha-[3H]-Amino-3-Hydroxy-Methylisoxazole-4-Propionic Acid; assay type: binding; details: 0.1 mM l-menthol; Rat cerebral cortex
[30] = test system: Leukotriene B4 receptor; test: [3H]-Leukotriene B4 binding assay; details: 0.1 mM l-menthol; Guinea pig lung
[31] = target: Dopamine D2 receptor short isoform (Human) (Homo sapiens, UniProt P14416); test: [3H]-Spiperone binding assay; details: 0.1 mM l-menthol; Human recombinant
[32] = target: Vasopressin V2 receptor (Human) (Homo sapiens, UniProt P30518); test: [3H]-Vasopressin, 8-L-Arginine binding assay; details: 0.1 mM l-menthol; Human recombinant
[33] = target: VIP 1 receptor (Human) (Homo sapiens, UniProt P32241); test: [125I]-Vasoactive Intestinal Polypeptide binding assay; details: 0.1 mM l-menthol; Human receptor (Non-recombinant)
[34] = target: Histamine H1 receptor (Human) (Homo sapiens, UniProt P35367); test: [3H]-Pyrilamine binding assay; details: 0.1 mM l-menthol; Human recombinant
[35] = target: Norepinephrine transporter (Human) (Homo sapiens, UniProt P23975); test: [3H]-Nisoxetine hydrochloride binding assay; details: 0.1 mM l-menthol; Human recombinant
Norepinephrine transporter (Human), sequence (P23975 whole entry): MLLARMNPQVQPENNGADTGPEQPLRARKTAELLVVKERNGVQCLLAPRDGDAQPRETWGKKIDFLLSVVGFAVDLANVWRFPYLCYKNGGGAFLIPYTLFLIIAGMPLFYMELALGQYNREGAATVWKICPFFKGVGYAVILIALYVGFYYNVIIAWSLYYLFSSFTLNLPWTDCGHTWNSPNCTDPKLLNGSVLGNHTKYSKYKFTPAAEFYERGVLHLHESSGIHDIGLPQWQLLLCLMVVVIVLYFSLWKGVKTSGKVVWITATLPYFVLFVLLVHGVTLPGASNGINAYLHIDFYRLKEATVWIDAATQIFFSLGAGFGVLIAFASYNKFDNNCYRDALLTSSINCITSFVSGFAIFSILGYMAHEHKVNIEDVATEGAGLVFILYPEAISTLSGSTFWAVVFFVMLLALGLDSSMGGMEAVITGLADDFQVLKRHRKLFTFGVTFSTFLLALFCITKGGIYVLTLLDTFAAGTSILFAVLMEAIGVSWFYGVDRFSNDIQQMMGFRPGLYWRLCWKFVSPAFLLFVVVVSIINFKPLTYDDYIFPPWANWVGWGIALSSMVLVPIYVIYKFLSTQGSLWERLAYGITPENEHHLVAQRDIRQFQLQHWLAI

Vasopressin V1B receptor (Human), sequence (P47901 whole entry): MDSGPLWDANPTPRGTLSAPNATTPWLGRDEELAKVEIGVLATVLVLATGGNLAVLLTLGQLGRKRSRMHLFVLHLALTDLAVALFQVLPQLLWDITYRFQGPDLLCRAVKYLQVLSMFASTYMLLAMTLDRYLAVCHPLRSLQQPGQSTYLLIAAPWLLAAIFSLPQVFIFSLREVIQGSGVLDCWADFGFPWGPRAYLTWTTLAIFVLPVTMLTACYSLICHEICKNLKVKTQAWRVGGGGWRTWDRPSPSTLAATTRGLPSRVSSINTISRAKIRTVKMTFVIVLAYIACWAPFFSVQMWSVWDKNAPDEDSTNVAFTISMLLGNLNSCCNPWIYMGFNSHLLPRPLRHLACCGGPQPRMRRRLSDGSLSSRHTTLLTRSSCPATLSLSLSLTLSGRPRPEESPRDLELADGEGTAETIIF
CCK A receptor (Human), sequence (P32238 whole entry): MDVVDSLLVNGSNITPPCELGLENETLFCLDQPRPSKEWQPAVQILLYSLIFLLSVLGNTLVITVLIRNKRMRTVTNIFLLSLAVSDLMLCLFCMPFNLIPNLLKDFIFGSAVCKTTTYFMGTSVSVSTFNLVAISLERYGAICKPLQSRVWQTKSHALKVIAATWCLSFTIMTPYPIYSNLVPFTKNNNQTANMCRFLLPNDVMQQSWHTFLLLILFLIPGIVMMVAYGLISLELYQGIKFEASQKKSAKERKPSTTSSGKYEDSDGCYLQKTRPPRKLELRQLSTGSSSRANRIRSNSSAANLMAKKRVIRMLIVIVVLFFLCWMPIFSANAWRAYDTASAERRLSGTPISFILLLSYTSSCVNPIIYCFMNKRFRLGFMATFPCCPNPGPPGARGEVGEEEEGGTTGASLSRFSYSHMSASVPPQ
α1B-Adrenergic receptor, sequence (P15823 whole entry): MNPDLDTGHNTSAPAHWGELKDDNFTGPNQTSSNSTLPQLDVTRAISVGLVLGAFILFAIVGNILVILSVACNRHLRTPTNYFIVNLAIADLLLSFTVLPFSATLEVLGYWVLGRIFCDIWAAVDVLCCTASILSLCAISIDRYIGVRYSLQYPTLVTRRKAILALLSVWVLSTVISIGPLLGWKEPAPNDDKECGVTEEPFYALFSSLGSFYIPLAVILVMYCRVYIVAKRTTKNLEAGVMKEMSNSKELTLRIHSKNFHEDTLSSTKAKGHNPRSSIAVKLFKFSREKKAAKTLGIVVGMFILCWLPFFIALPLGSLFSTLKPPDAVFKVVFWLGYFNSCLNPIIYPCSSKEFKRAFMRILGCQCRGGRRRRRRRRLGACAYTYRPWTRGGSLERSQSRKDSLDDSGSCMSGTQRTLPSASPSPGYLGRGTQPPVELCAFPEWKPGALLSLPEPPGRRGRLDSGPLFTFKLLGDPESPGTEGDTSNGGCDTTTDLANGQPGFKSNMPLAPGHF
Histamine H2 receptor (Human), sequence (P25021 whole entry): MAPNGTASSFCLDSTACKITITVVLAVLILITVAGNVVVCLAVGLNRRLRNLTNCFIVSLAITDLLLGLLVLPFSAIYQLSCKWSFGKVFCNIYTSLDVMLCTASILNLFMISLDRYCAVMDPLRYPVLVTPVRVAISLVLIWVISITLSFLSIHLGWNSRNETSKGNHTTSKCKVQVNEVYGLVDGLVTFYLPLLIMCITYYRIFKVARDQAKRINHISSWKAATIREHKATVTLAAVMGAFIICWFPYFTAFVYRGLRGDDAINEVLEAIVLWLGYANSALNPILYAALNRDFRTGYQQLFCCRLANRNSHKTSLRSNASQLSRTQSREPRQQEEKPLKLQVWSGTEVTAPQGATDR
Dopamine D5 receptor (Human), sequence (P21918 whole entry): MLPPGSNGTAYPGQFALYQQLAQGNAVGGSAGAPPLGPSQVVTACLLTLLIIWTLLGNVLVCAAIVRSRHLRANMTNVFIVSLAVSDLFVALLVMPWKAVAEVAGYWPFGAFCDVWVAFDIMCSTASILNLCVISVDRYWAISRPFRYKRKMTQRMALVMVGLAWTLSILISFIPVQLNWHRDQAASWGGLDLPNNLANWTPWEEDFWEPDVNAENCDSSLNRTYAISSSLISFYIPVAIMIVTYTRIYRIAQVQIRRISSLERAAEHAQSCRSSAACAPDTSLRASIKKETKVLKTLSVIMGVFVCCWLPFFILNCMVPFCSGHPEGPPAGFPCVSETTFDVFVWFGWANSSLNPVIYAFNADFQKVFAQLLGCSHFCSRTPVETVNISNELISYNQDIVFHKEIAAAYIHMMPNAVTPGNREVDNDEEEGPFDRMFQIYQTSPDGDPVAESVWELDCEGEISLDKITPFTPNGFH
Dopamine D2 receptor short isoform (Human), sequence (P14416 1-414 isoform P14416-2): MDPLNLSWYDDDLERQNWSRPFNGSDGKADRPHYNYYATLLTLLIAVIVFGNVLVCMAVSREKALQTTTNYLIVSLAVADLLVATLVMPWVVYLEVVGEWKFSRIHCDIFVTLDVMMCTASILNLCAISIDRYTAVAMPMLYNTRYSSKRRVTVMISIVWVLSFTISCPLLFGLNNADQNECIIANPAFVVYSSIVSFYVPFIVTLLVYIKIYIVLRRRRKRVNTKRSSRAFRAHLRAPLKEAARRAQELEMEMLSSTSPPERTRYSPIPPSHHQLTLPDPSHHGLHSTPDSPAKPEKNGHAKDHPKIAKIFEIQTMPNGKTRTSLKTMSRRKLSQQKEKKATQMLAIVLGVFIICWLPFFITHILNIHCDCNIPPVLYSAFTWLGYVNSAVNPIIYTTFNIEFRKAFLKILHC
Endothelin ETB receptor (Human), sequence (P24530 27-442): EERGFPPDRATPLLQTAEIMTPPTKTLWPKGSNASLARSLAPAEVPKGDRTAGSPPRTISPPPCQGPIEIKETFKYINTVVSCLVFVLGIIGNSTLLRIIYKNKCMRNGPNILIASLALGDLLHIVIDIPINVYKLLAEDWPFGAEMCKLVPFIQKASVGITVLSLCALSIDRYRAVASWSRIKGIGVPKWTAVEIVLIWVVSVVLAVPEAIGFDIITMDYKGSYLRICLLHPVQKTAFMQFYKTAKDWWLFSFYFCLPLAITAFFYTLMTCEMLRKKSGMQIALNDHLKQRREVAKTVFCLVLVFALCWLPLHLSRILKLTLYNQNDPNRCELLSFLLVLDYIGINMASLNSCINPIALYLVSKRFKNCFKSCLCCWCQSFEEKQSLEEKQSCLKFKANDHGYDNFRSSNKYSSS
Adenosine transporter (Human), sequence (Q99808 whole entry): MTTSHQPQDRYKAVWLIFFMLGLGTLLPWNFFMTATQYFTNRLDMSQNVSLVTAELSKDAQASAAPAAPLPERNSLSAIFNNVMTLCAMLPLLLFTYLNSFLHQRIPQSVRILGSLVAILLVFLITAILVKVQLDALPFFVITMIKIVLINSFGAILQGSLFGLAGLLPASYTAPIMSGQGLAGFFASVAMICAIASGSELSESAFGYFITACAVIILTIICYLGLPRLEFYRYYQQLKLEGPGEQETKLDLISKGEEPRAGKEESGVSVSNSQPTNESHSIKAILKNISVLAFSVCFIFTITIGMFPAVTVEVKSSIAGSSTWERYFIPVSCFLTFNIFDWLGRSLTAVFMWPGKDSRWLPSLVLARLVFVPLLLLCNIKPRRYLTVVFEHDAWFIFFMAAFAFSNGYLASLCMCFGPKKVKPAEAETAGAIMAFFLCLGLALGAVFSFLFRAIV
Cannabinoid CB1 receptor (Human), sequence (P21554 whole entry): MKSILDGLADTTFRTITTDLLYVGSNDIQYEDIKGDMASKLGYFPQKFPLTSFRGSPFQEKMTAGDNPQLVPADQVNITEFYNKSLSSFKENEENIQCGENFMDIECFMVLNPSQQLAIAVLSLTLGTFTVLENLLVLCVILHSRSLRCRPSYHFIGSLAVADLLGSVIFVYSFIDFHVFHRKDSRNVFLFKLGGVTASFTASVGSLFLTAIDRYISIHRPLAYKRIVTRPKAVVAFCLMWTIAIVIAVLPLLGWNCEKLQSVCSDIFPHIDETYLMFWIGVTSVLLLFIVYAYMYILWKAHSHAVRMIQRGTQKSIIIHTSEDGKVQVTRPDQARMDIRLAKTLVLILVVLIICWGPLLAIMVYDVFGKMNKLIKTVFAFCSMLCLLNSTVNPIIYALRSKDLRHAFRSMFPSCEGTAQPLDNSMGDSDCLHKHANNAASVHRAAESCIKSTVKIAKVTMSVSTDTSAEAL
Cannabinoid CB2 receptor (Human), sequence (P34972 whole entry): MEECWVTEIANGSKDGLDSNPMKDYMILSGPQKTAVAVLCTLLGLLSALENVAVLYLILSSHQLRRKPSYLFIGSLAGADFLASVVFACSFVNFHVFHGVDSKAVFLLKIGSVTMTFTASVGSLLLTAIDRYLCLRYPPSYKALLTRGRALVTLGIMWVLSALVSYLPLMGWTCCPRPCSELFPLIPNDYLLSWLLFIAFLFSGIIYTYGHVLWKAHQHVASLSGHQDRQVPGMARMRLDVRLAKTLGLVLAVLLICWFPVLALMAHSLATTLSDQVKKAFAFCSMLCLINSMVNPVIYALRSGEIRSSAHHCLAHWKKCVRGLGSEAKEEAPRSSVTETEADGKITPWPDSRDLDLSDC

For `CC(C)[C@@H]1CC[C@@H](C)C[C@H]1O` [l-menthol], the “Inhibition by l-Menthol (%)” value [1] was 1.76%, the “Inhibition by l-Menthol (%)” value [2] was 3.39% and the “Inhibition by l-Menthol (%)” value [3] was 0.68%. The “Inhibition by l-Menthol (%)” value [4] was 0%, the “Inhibition by l-Menthol (%)” value [5] was 0% and the “Inhibition by l-Menthol (%)” value [6] was 2.36%. The “Inhibition by l-Menthol (%)” value [7] was 0%, the “Inhibition by l-Menthol (%)” value [8] was 1.37% and the “Inhibition by l-Menthol (%)” value [9] was 0%. For the same compound, the “Inhibition by l-Menthol (%)” value [10] was 9.12%, the “Inhibition by l-Menthol (%)” value [11] was 0% and the “Inhibition by l-Menthol (%)” value [12] was 0%. The “Inhibition by l-Menthol (%)” value [13] was 1.17%, the “Inhibition by l-Menthol (%)” value [14] was 3.31% and the “Inhibition by l-Menthol (%)” value [15] was 21.17%. The “Inhibition by l-Menthol (%)” value [16] was 3.79%, the “Inhibition by l-Menthol (%)” value [17] was 0% and the “Inhibition by l-Menthol (%)” value [18] was 0%. The “Inhibition by l-Menthol (%)” value [19] was 0%, the “Inhibition by l-Menthol (%)” value [20] was 8.57% and the “Inhibition by l-Menthol (%)” value [21] was 6.53%. The “Inhibition by l-Menthol (%)” value [22] was 14.04%, the “Inhibition by l-Menthol (%)” value [23] was 0% and the “Inhibition by l-Menthol (%)” value [24] was 1.83%. For the same compound, the “Dose dependence of the ambulation-promoting effect” value ([25]; 100-800 mg/kg s.c., Kruskal-Wallis test P < 0.0001) was “dose dependent”, the “Time of maximum ambulatory activity after administration” value ([25]; subcutaneous 100-800 mg/kg) was 5 min and the “Inhibition by l-Menthol (%)” value [26] was 28.19%. The “Inhibition by l-Menthol (%)” value [27] was 24.78%, the “Inhibition by l-Menthol (%)” value [28] was 0% and the “Inhibition by l-Menthol (%)” value [29] was 0%. The “Inhibition by l-Menthol (%)” value [30] was 11.63%, the “Inhibition by l-Menthol (%)” value [31] was 0% and the “Inhibition by l-Menthol (%)” value [32] was 13.53%. For the same compound, the “Inhibition by l-Menthol (%)” value [33] was 2.48%, the “Inhibition by l-Menthol (%)” value [34] was 0% and the “Inhibition by l-Menthol (%)” value [35] was 7.89%.
